≈ marks a conversion by molar mass, not a printed value.

For data set [1], the target named is T1, Epidermal growth factor receptor (Homo sapiens, UniProt P00533). Kind of data set: Inhibition of recombinant human GST-tagged wild type EGFR ( 668 to 1210 residues) cytoplasmic domain expressed in baculovirus expression system preincubated for 20 mins followed by addition of [33P]-ATP measured after 2 hrs by filter-binding method.
Data set [2] addresses T2, Epidermal growth factor receptor (Homo sapiens, UniProt P00533, L858R). Kind of data set: Inhibition of recombinant human GST-tagged EGFR L858R mutant cytoplasmic domain expressed in baculovirus expression system preincubated for 20 mins followed by addition of [33P]-ATP measured after 2 hrs by filter-binding method.
In data set [3] the target is Epidermal growth factor receptor (Homo sapiens, UniProt P00533, T790M/L858R). The experiment in a line: (§1) Inhibition of recombinant human GST-tagged EGFR L858R/T790M double mutant cytoplasmic domain expressed in baculovirus expression system preincubated for 20 mins followed by addition of [33P]-ATP measured after 2 hrs by filter-binding method.
Data set [4] addresses Epidermal growth factor receptor (Homo sapiens, UniProt P00533, T790M/C797S/L858R). Kind of data set: (§2) Inhibition of recombinant human N-terminally GST-tagged EGFR L858R/T790M/C797S triple mutant expressed in baculovirus in Sf9 insect cells preincubated for 20 mins followed by addition of [33P]-ATP measured after 2 hrs by filter-binding method.
In data set [5] the target is T3, Epidermal growth factor receptor (Homo sapiens, UniProt P00533, L858R/T790M). The data set is described as §1.
Data set [6] addresses Epidermal growth factor receptor (Homo sapiens, UniProt P00533, C797S/L858R/T790M). The description is as §2.
For a further data set, the species on record is Homo sapiens. Kind of data set: Selectivity ratio of IC50 for EGFR L858R/T790M double mutant (unknown origin) to IC50 for wild-type EGFR (unknown origin).
The target in data set [7] is Mitogen-activated protein kinase 14 (Homo sapiens, UniProt Q16539). The experiment in a line: Inhibition of p38alpha MAPK (unknown origin) assessed as decrease in ATF2 phosphorylation at Thr69/71 at 1 uM after 1 hr by ELISA. A general note: An ELISA detects its analyte on a solid surface through an enzyme-linked reagent.
Data set [8] concerns Epidermal growth factor receptor (Homo sapiens), P00533 [L858R,T790M,C797S]. The experiment in a line: Potency index, ratio of osimertinib IC50 to compound IC50 for recombinant human N-terminally GST-tagged EGFR L858R/T790M/C797S triple mutant expressed in baculovirus in Sf9 insect cells.
A short description of data set [9]: Solubility of the compound at pH 7.5 by UV-HPLC analysis. The conditions noted are these: buffer. Type of data set: physicochemical. The method in brief:
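Solubility measured in the kinase assay buffer (pH 7.5); concentration determined by HPLC with UV detection.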

The target of data set [10] is T1, Epidermal growth factor receptor. The experiment in a line: Inhibition of wild-type EGFR (unknown origin).
The target in data set [11] is T2, Epidermal growth factor receptor. The experiment in a line: Inhibition of EGFR L858R mutant (unknown origin).
In data set [12] the target is T3, Epidermal growth factor receptor. Kind of data set: Inhibition of EGFR L858R/T790M double mutant (unknown origin).

Mitogen-activated protein kinase 14, sequence (Q16539 whole entry): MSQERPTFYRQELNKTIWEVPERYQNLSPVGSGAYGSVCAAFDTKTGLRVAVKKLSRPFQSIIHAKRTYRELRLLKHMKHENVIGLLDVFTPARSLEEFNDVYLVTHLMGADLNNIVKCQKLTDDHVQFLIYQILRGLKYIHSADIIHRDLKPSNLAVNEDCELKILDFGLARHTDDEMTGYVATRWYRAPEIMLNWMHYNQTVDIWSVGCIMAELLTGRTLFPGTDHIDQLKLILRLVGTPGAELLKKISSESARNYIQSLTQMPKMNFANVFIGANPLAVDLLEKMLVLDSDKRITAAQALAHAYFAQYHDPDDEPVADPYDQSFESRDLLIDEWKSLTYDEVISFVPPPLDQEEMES

With `Fc1ccc(-c2nc(-c3ccccc3)[nH]c2-c2ccnc3[nH]ccc23)cc1`, the IC50 in data set [1] (read-out: IC50) was 712 nM; in [2] (read-out: IC50), 631 nM; in [3] it was “Not Active”; in [4], “Not Active”.

Consider `OCCCc1nc(-c2ccc(F)cc2)c(-c2ccnc3[nH]ccc23)[nH]1`, for which the half-maximal inhibitory concentration (IC50) in data set [1] (read-out: IC50) came out at 44 nM; in [2] (read-out: IC50) it was 24.4 nM; in data set [5] it was 893 nM; in data set [6], 943 nM; in [7] it was 12 nM. In the data set filed under Homo sapiens, the Ratio IC50 is greater than 130.

`Nc1cccc(-c2cc3c(-c4[nH]c(-c5ccccc5)nc4-c4ccc(F)cc4)ccnc3[nH]2)c1`: the IC50 in [1] (read-out: IC50) worked out at 24.1 nM; in [2] (read-out: IC50), 15.4 nM; in [5], 651 nM.

As to `Oc1cccc(-c2nc(-c3ccc(F)cc3)c(-c3ccnc4[nH]c(-c5ccccc5)cc34)[nH]2)c1`, the IC50 in data set [1] (read-out: IC50) came to 30.4 nM; in data set [2] (read-out: IC50) it was 23.6 nM; in data set [5] it was 706 nM; in [6] it was 782 nM; in [7], 7 nM.

With `C=CC(=O)Nc1cccc(-c2c[nH]c3nccc(-c4[nH]c(CCCO)nc4C4CC4)c23)c1`, the IC50 is 673 nM in [1] (read-out: IC50), 258 nM in [2] (read-out: IC50), “Not Active” in [3] and “Not Active” in [4].

As for `CCC(=O)Nc1cccc(-c2cc3c(-c4[nH]c(-c5ccccc5)nc4-c4ccc(F)cc4)ccnc3[nH]2)c1`, the figures for the IC50 in data set [1] (read-out: IC50), in [2] (read-out: IC50) and in data set [5] were 27.2 nM, 18.7 nM and 987 nM, respectively.

For the compound `C=CC(=O)NCc1cccc(-c2cc3c(-c4[nH]c(-c5ccccc5)nc4-c4ccc(F)cc4)ccnc3[nH]2)c1`, the IC50 in [1] (read-out: IC50) is 33.2 nM; in data set [2] (read-out: IC50), 34.2 nM; in data set [5], 683 nM.

For the compound `C=CC(=O)Nc1cccc(-c2c[nH]c3nccc(-c4[nH]c(-c5ccccc5)nc4-c4ccc(F)cc4)c23)c1`, the IC50 in data set [1] (read-out: IC50) is 10.5 nM; in data set [2] (read-out: IC50), 7.8 nM; in [5], 112 nM; in [4], “Not Active”.

For `C=CC(=O)NCc1cccc(-c2cc3cccnc3[nH]2)c1`, the IC50 entry in [1], in data set [2], in [3] and in [4] was “Not Active” in each case.

For the compound `CCC(=O)Nc1cccc(-c2c[nH]c3nccc(-c4[nH]c(CCCO)nc4C4CC4)c23)c1`, the IC50 entry in [1], in data set [2], in data set [3] and in data set [4] was “Not Active” in each case.

`C=CC(=O)Nc1cccc(-c2cc3c(-c4[nH]c(-c5ccccc5)nc4-c4ccc(F)cc4)ccnc3[nH]2)c1`: the IC50 in [1] (read-out: IC50) stood at 43.2 nM; in data set [2] (read-out: IC50), 32.1 nM; in data set [5], 908 nM.

In the case of `OCCc1nc(-c2ccc(F)cc2)c(-c2ccnc3[nH]c(-c4ccccc4)cc23)[nH]1`, the IC50 in [1] (read-out: IC50) was less than 0.3 nM; in data set [2] (read-out: IC50) it was less than 0.3 nM; in [5] it was 12.5 nM; in data set [6] it was 7.64 nM; in data set [7], 4 nM. Also, the Ratio IC50 in data set [8] was determined as 35. Also, the solubility in [9] (read-out: solubility) worked out at 7 µg/mL (≈ 17.6 µM).

Consider `OCCCc1nc(-c2ccc(F)cc2)c(-c2ccnc3[nH]c(-c4ccccc4)cc23)[nH]1`, for which the IC50 was 21.1 nM in data set [6]; less than 0.5 nM in data set [10]; less than 0.5 nM in [11]; 6.47 nM in data set [12]; 2 nM in data set [7].

Regarding `C=CC(=O)NCc1cccc(-c2nc(-c3ccc(F)cc3)c(-c3ccnc4[nH]c(-c5ccccc5)cc34)[nH]2)c1`, the IC50 in data set [1] (read-out: IC50) is 17.6 nM; in [2] (read-out: IC50) it was 13 nM; in data set [5] it was 263 nM.

Regarding `Oc1ccc(-c2nc(-c3ccccc3)c(-c3ccnc4[nH]c(-c5ccccc5)cc34)[nH]2)cc1`, the IC50 in data set [1] (read-out: IC50) worked out at 13.6 nM; in data set [2] (read-out: IC50) it was 11.2 nM; in data set [5] it was 658 nM; in data set [7] it was 1 nM.

Take `C=CC(=O)Nc1cccc(-c2c[nH]c3nccc(Cl)c23)c1`: the results for the concentration for half-maximal inhibition (IC50) in data set [1] (read-out: IC50), in data set [2] (read-out: IC50) and in [5] were 525 nM, 459 nM and 67.9 nM, respectively.

As for `OCCCCc1nc(-c2ccc(F)cc2)c(-c2ccnc3[nH]c(-c4ccccc4)cc23)[nH]1`, the IC50 in data set [1] (read-out: IC50) is less than 0.3 nM; in data set [2] (read-out: IC50), less than 0.3 nM; in data set [5], 8.39 nM; in data set [6], 8.4 nM; in data set [7] it was 2 nM. The solubility result in [9] is “Insoluble”.

Take `Oc1ccc(-c2nc(-c3ccnc4[nH]c(-c5ccccc5)cc34)c(-c3ccc(F)cc3)[nH]2)cc1`: the IC50 is 49.2 nM in data set [1] (read-out: IC50), 24.1 nM in data set [2] (read-out: IC50) and 916 nM in [5].

As for `NCc1cccc(-c2nc(-c3ccc(F)cc3)c(-c3ccnc4[nH]c(-c5ccccc5)cc34)[nH]2)c1`, the IC50 in data set [6] is 336 nM; in data set [10], less than 0.5 nM; in [11], less than 0.5 nM; in data set [12] it was 160 nM.

For the compound `C=CC(=O)NCc1cccc(-c2nc(C3CC3)c(-c3ccnc4[nH]c(-c5ccccc5)cc34)[nH]2)c1`, the IC50 was 4050 nM in data set [1] (read-out: IC50), 3920 nM in [2] (read-out: IC50) and 11300 nM in data set [5].

For the compound `Oc1ccc(-c2nc(-c3ccco3)c(-c3ccnc4[nH]c(-c5ccccc5)cc34)[nH]2)cc1`, the IC50 in data set [1] (read-out: IC50) was found to be 1790 nM; in [2] (read-out: IC50), 1300 nM; in data set [5] it was 3310 nM; in data set [7], 288 nM.

In the case of `CCC(=O)Nc1cccc(-c2c[nH]c3nccc(-c4[nH]c(-c5ccccc5)nc4-c4ccc(F)cc4)c23)c1`, the IC50 entry in [1], in data set [2], in data set [3] and in data set [4] was “Not Active” throughout.

Take `CCC(=O)Nc1cccc(-c2c[nH]c3nccc(-c4[nH]c(CCCO)nc4-c4ccc(F)cc4)c23)c1`: the IC50 amounted to 673 nM in data set [1] (read-out: IC50), 279 nM in data set [2] (read-out: IC50) and 5900 nM in data set [5].

For the compound `Fc1ccc(-c2[nH]c(-c3ccccc3)nc2-c2ccnc3[nH]c(-c4ccccc4)cc23)cc1`, the IC50 in data set [1] (read-out: IC50) came out at 215 nM; in [2] (read-out: IC50), 102 nM; in data set [5] it was 1450 nM; in [6] it was 1430 nM.

Consider `C=CC(=O)Nc1cccc(-c2c[nH]c3nccc(-c4[nH]c(CCCO)nc4C(F)(F)F)c23)c1`, for which the IC50 is 680 nM in data set [1] (read-out: IC50), 297 nM in [2] (read-out: IC50), 1880 nM in data set [5] and “Not Active” in data set [4].

As a reminder, the IC50 is the midpoint of a concentration-inhibition curve. The solubility is the dissolved amount per volume that the medium holds.

(Values after ChEMBL document CHEMBL4049460, “Trisubstituted Imidazoles with a Rigidized Hinge Binding Motif Act As Single Digit nM Inhibitors of Clinically Relevant EGFR L858R/T790M and L858R/T790M/C797S Mutants: An Example of Target Hopping” (J Med Chem, 2017).)
